BB579 growth dn: chemicals that inhibit yeast BB579 growth in restrictive medium (lifespan-shortening candidates). S. cerevisiae BB579 growth, OD615, 48 h. inhibition, % at 10 µM. 140,000 compounds, 0.51% hits. AID 804;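 active = inhibition above a set limit, 3 SD over the mean compound inhibition, cut at about 44% in these data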
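Material: Saccharomyces cerevisiae DeaD strain BB579, replicative lifespan model yeast; buffer or medium: CSMM-D restrictive synthetic medium containing dextrose (glucose); compound: 10 µM single dose, DMSO 0.25%; timing: 48 h compound exposure at 30 °C after 4 h preincubation; signal: turbidity as optical density at 615 nm; benchmarks: positive control amphotericin B 10 µg/mL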
RAM inhibit: blocks the yeast RAM network. S. cerevisiae dse1pr::URA3 reporter, 5-FOA growth OD615, 2 d; analog-sensitive cbk1-as2 kinase mutant strain. AID 868. 190,000 compounds, 1.8% hits. inhibition, % at 50 µM;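 active = inhibition above a set limit, 3 SD over mean compound inhibition, cut at about 8.4% in these data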;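 note: inhibition rescues growth on 5-FOA so higher OD means more RAM inhibition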
WT yeast gro inh: growth inhibition of WT yeast, mitochondrial fusion screen; 190,000 compounds, 2.1% hits; AID 1362; inhibition, % at 10 µM; mitochondrial fusion phenotypic screen, WT strain; in the data active = inhibition above about 58%; tested in S. cerevisiae
KCC2 mod: modulates chloride dependent transport by human KCC2; Q9H2X9; KCC2 cells, thallium flux FluoZin-2 fluorescence; B-score of Tl+ flux slope (higher = more flux/activation; lower = inhibition) at 10 µM; 190,000 compounds, 2.2% hits;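 active = thallium flux slope and its plate-corrected score both differing from the plate sample mean at a set confidence after two filtering rounds, in either direction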;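 note: slope of fluorescence scaled to starting intensity during 10 to 20 s after thallium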
Target sequence (Q9H2X9 whole entry, looked up): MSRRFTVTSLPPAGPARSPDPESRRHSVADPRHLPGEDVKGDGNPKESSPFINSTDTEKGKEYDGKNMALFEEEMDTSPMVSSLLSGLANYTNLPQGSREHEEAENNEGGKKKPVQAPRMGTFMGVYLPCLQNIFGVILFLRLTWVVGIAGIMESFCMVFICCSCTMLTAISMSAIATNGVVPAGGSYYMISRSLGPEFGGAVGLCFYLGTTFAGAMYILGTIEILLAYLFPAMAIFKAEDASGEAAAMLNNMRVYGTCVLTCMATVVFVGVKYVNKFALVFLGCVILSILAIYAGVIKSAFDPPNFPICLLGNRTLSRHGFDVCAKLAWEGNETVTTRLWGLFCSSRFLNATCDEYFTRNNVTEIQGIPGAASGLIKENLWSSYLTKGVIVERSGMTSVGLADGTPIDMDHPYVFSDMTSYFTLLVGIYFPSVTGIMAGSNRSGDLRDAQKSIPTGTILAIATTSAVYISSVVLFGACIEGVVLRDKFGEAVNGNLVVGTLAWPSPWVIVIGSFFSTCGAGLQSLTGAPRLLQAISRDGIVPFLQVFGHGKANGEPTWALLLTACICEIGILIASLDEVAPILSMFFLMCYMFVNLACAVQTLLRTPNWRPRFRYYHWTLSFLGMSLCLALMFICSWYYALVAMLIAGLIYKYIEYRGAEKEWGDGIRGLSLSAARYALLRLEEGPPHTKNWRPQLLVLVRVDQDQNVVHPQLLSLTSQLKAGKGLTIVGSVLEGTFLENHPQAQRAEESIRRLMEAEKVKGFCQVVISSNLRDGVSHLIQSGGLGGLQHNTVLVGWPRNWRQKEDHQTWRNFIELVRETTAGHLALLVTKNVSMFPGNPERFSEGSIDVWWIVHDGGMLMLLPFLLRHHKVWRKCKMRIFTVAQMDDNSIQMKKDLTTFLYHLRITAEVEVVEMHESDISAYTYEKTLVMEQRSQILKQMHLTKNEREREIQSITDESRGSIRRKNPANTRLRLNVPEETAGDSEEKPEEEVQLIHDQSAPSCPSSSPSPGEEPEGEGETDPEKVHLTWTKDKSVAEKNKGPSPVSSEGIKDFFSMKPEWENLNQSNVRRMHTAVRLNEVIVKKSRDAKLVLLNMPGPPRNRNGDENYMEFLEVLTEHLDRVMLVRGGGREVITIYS
Yeast life ext: extends the lifespan of yeast | S. cerevisiae growth with nicotinamide, OD615; deaD strain in restrictive glucose medium | inhibition of the nicotinamide effect, % at 10 µM | 130,000 compounds, 0.68% hits | AID 775;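 active = inhibition above a set limit, placed 3 SD over the median of all compounds, cut at about 26% in these data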
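Assay system: DeaD-strain S. cerevisiae. Medium: CSMM-D glucose medium, restrictive. Reagent: nicotinamide, 1.5 mM, co-present with compound. Compound: 10 µM single point, 0.25% DMSO. Schedule: culture preincubation 4 h, compound exposure 48 h, both 30 °C. Detection: absorbance at 615 nm.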
KCC2 secondary: KCC2 (human) modulation, secondary assay; shares compounds with KCC2 mod; HEK293-KCC2, thallium flux, FluoZin2 fluorescence; stronger effect = higher value; normalised thallium flux (F/F0 slope) at 10 µM; 3,700 compounds, 15% hits; AID 1713;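 active = thallium flux slope above the same plate's solvent-only control mean plus 3 SD; inconclusive = the two replicate wells disagree; inactive = no significant difference from solvent-only control wells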
KCC2 bumet counter: thallium flux persisting under bumetanide in KCC2 cells, counter-screen secondary assay; shares compounds with KCC2 mod; HEK293-KCC2 + bumetanide/ouabain, thallium flux FluoZin2; stronger effect = higher value; normalized thallium flux at 10 µM; 3,700 compounds, 49% hits; AID 1714;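 active = thallium entry rate above the same plate's blocked-transporter control wells by more than 3 SD; inconclusive = the two repeat wells disagree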;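 note: raw slope of fluorescence over initial fluorescence between 10 and 20 s after thallium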
KCC2 sec2: KCC2 (human) modulation, second secondary assay. normalized thallium flux at 10 µM. HEK293-KCC2, thallium flux FluoZin2 fluorescence; actives lie on both sides; F/F0 rise rate, 10–20 s post-thallium. 3,700 compounds, 23% hits. shares compounds with KCC2 mod;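 active = thallium flux slope more than 3 SD above or below the plate's solvent-only control mean, mostly below; inconclusive = the two repeat wells disagreed; inactive = no significant shift from solvent-only controls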
HEK counter1: parental HEK flux effect, counter-screen; shares compounds with KCC2 mod; HEK293 parental cells, thallium flux FluoZin2, ouabain; baseline-ratio fluorescence slope, 10–20 s after thallium; thallium flux rate (normalised fluorescence) at 10 µM; 3,700 compounds, 46% hits; AID 1716;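 active = thallium flux rate significantly above the same plate's solvent-only control wells, beyond their mean plus 3 SD; inconclusive = the two replicate wells gave conflicting results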
KCC2 retest ouab: confirmation of human KCC2 modulators with ouabain; shares compounds with KCC2 mod; HEK293-KCC2, thallium flux FluoZin2 fluorescence; bidirectional: low = inhibitor, high = activator; 3,700 compounds, 48% hits; raw Tl+ flux slope (below DMSO = inhibition, above = activation) at 10 µM;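 active = thallium flux slope beyond 3 SD from same-plate DMSO control mean in most replicates, usually higher, sometimes lower; inconclusive = repeat tests gave conflicting results; inactive = no significant difference from controls in most replicates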;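 note: slope of initial-normalized fluorescence between seconds 10 and 20 after thallium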
HEK counter2: parental HEK flux effect, counter-screen 2; shares compounds with KCC2 mod; HEK293 parental, thallium flux FluoZin-2 fluorescence slope; thallium flux slope at 10 µM; 3,700 compounds, 33% hits; AID 1718;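 active = thallium flux slope above the same plate's solvent-control mean plus 3 SD in both duplicate wells; inconclusive = duplicate wells that disagreed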;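 note: run without ouabain in cells lacking the KCC2 cotransporter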
A number is an active result; n = inactive; u = inconclusive; x = not tested or not shown. Hits are enriched below; roughly 5.5% of the tested compounds scored in any of these assays.

SMILES	BB579 growth dn	RAM inhibit	WT yeast gro inh	KCC2 mod	Yeast life ext	KCC2 secondary	KCC2 bumet counter	KCC2 sec2	HEK counter1	KCC2 retest ouab	HEK counter2
N#C/C(=C\c1ccc(-c2ccccc2Cl)o1)C(=O)Nc1nc2ccccc2s1	n	n	n	6.8	n	n	0.024	n	0.032	0.029	0.034
CC(C)c1ccc(NC(=O)Cn2c(=O)oc3cccnc32)cc1	x	x	x	n	x	x	x	x	x	x	x
CCOC(=O)CNC(=O)C(Cc1ccccc1)NC(=O)OCc1ccccc1 (stereo not drawn)	x	n	n	-5.5	x	n	n	0.025	n	u	n
CS(=O)(=O)N(CC(=O)N/N=C/c1cccc2c1OCCO2)c1ccccc1Br	n	n	n	n	n	x	x	x	x	x	x
CC(C)C(O)(C#CCN1CCCCC1)C(C)C	n	n	n	n	n	x	x	x	x	x	x
CCCCCSc1nc2c(c(=O)[nH]c(=O)n2C)n1CC	x	x	n	n	x	x	x	x	x	x	x
O=C(CN1CCN(c2ccccc2F)CC1)c1c[nH]c2ccc(F)cc12	n	n	n	-4	n	n	0.011	n	u	0.018	n
CC(C)(C)C1CCc2sc(C(=O)NNC(=O)CCl)cc2C1 (stereo not drawn)	x	n	n	3.3	x	n	0.017	n	0.017	u	0.014
Cc1ccc(-c2nn(-c3ccccc3)cc2/C=C2\SC(=S)N(CC(=O)O)C2=O)cc1	x	x	x	n	x	x	x	x	x	x	x
O=C(Nc1ccc2c(c1)OCO2)C1CCCN1C(=O)OCc1ccccc1 (stereo not drawn)	n	n	n	n	n	x	x	x	x	x	x
CC(C)(C)C(=O)NC(=S)Nc1sc2c(c1C#N)CCCCC2	n	n	n	n	n	x	x	x	x	x	x
O=C(NCC1CCCO1)c1sc2cc(Cl)ccc2c1Cl (stereo not drawn)	n	n	n	n	n	x	x	x	x	x	x
CC(C)OP(=O)(OC(C)C)C(Nc1ccccc1)c1cccnc1 (stereo not drawn)	x	x	x	n	x	x	x	x	x	x	x
O=C(NC1CCCCC1)c1ccc(-n2cnnn2)cc1	x	x	x	n	x	x	x	x	x	x	x
COc1ccc(C(=O)NCC(=O)N/N=C/C=C/c2ccccc2)cc1OC	x	n	n	n	x	x	x	x	x	x	x
O=C(CSc1oc(-c2ccc(F)cc2)nc1S(=O)(=O)c1ccc(F)cc1)NCC1CCCO1 (stereo not drawn)	n	n	n	n	n	x	x	x	x	x	x
CC(Oc1cc(-c2ccccc2)cc2ccccc12)C(=O)N1CCOCC1 (stereo not drawn)	n	n	n	n	n	x	x	x	x	x	x
COC(=O)C(C)Sc1snnc1-c1ccccc1 (stereo not drawn)	n	n	n	x	n	n	n	n	u	n	n
C=CCn1c(Cc2cccs2)nnc1SCC(=O)c1ccc2ccccc2c1	n	n	n	-5.9	n	n	u	0.027	n	0.014	n
COc1ccc(S(=O)(=O)NC(CC(=O)NCCc2ccccc2)c2ccco2)cc1 (stereo not drawn)	n	n	n	x	n	n	n	n	n	u	n
O=C(NNC(=S)NC(=O)c1ccccc1[N+](=O)[O-])c1ccc(Cl)cc1Cl	x	n	n	4.9	x	n	0.016	n	0.014	u	n
C=C(C)c1cccc(C(C)(C)NC(=O)N2CCC(C(N)=O)CC2)c1	x	n	n	-3.2	x	n	u	n	n	n	n
S=C(Nc1ccccc1)Nc1nccs1	x	x	x	138	x	0.01	0.084	0.05	0.07	0.069	0.039
CCC(Sc1ncnc2sc(C)c(C)c12)C(=O)OC (stereo not drawn)	n	n	n	x	n	0.0263	0.0565	0.0456	0.0418	0.0438	0.0364
CN(C(=O)c1ccc(=O)n(Cc2ccc(Cl)cc2)c1)c1ccccc1	x	n	n	n	x	x	x	x	x	x	x
CN(C(=O)CSc1ncnc2sc(-c3ccccc3)cc12)C1CCS(=O)(=O)C1 (stereo not drawn)	x	n	n	138	x	n	0.107	0.108	0.115	0.102	0.114
O=c1c2ccccc2[nH]c(=S)n1CCN1CCCC1	x	n	n	n	x	x	x	x	x	x	x

Compound activity deposited in PubChem BioAssay by several laboratories.
